This note sets out measurements from ChEMBL document CHEMBL4811235, “Design, synthesis, biological evaluation and structure-activity relationship study of quinazolin-4(3H)-one derivatives as novel USP7 inhibitors” (Eur J Med Chem, 2021).

The target in experiment [1] is T1, Ubiquitin carboxyl-terminal hydrolase 7 (Homo sapiens, UniProt Q93009). The experiment can be described thus: Inhibition of recombinant USP7 catalytic domain (unknown origin) using UbA10 as substrate incubated with substrate for 75 mins followed by compound addition and measured after 1 hr by TR-FRET assay relative to control. Also noted: concentration or dose not given beside the values. In a few lines: (§1)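 TR-FRET deubiquitinase assay. The recombinant USP7 catalytic domain was mixed with compound (from 2.5 mM DMSO stocks) in 50 mM HEPES pH 7.5 with 0.01% Triton X-100 for 10 min at 25 °C. The substrate was GST- and biotin-tagged Ub-A10, incubated for 75 min at 37 °C. Streptavidin-d2/anti-GST-Eu detection reagents were then added for 1 h at 25 °C and the signal read at […]/em 665 nm. IC50 came from regression.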
(Time-resolved FRET reads energy transfer from a long-lived donor to a nearby acceptor.)
Target sequence in this assay (Q93009 whole entry, looked up, the tested form may be a part): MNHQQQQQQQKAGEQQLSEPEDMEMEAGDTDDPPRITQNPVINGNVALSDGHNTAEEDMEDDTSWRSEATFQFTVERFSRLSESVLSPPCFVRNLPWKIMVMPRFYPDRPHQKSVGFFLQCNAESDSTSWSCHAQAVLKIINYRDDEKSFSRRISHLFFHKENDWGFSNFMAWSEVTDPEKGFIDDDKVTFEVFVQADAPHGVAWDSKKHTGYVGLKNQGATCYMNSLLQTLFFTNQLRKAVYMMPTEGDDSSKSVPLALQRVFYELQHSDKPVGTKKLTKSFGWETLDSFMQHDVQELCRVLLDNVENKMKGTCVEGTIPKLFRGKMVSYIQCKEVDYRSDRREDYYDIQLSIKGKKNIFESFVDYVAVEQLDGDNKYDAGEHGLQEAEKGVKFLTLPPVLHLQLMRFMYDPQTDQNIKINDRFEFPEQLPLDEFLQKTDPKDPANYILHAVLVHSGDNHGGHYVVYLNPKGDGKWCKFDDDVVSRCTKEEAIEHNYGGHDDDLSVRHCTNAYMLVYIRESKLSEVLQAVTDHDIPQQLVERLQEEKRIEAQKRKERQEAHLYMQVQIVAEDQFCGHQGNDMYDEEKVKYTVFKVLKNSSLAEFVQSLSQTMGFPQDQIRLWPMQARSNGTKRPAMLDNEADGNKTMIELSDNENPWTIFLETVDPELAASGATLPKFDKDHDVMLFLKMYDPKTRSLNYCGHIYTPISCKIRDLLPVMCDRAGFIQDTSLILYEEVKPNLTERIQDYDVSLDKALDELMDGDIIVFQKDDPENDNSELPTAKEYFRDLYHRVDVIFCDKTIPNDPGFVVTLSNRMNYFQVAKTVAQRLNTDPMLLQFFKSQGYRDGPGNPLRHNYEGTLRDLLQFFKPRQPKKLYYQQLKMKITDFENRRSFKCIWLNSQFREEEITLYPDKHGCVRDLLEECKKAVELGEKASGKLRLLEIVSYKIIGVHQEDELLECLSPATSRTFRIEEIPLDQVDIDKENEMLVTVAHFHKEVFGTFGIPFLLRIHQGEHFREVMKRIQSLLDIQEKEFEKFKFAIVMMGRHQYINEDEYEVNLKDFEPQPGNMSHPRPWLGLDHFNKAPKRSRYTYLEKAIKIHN

The target of experiment [2] is T1, Ubiquitin carboxyl-terminal hydrolase 7. Put plainly: Inhibition of recombinant USP7 catalytic domain (unknown origin) using UbA10 as substrate incubated with substrate for 75 mins followed by compound addition and measured after 1 hr by TR-FRET assay. A digest of the protocol: as §1
Target sequence in this assay (Q93009 whole entry, the tested form may be a part): as the sequence (Q93009 whole entry, looked up, the tested form may be a part) above
Experiment [3] deals with BGC-823. Put plainly: Cytotoxicity against human BGC-823 cells incubated for 4 hrs by MTT assay. It counts as functional, cell-based. A digest of the protocol: (§2)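 MTT assay. Compounds were dissolved in DMSO and tested at […] in triplicate. Cells were incubated with MTT at 37 °C for 4 h, the medium was replaced with DMSO, and absorbance was read at 490 nm. IC50 values came from regression.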
A general note: Tetrazolium assays rely on reduction of a dye to a coloured formazan, in cell work by metabolically active cells.

Experiment [4] relates to MGC-803. Put plainly: Cytotoxicity against human MGC-803 cells incubated for 4 hrs by MTT assay. It counts as functional, cell-based. The conditions noted are these: for IC50: MGC-803, 4 h. A digest of the protocol: as §2
The target in experiment [5] is T1, Ubiquitin carboxyl-terminal hydrolase 7. Put plainly: Inhibition of USP7 in human BGC-823 cells assessed as upregulation of p21 protein expression by Western blot analysis. It counts as cell-based.
Target sequence in this assay (Q93009 whole entry, looked up, the tested form may be a part): as above
In experiment [6] the test system is BGC-823. The experiment can be described thus: Cytotoxicity against human BGC-823 cells at 50 uM incubated for 4 hrs by MTT assay relative to control. It is filed as functional.
The test system of experiment [7] is MGC-803. The experiment can be described thus: Cytotoxicity against human MGC-803 cells at 50 uM incubated for 4 hrs by MTT assay relative to control. It is filed as functional.
For experiment [8], the target named is T1, Ubiquitin carboxyl-terminal hydrolase 7. Put plainly: Inhibition of USP7 in human MGC-803 cells assessed as increase in p53 expression level at 2.5 to 10 uM by Western blot analysis. It counts as cell-based. The conditions noted are these: dose 2.5-10 µM.
Target sequence in this assay (Q93009 whole entry, looked up, the tested form may be a part): as above
Experiment [9] shares this target. The experiment can be described thus: Binding affinity to recombinant USP7 (208 to 560 residues) (unknown origin) assessed as dissociation constant by biolayer interferometry. For orientation: BLI is a label-free optical method that tracks binding on a fibre tip over time.
Target sequence in this assay (Q93009 whole entry, the tested form may be a part): as the sequence (Q93009 whole entry, looked up, the tested form may be a part) above
Experiment [10] shares this target. Put plainly: Inhibition of USP7 in human MGC-803 cells assessed as increase in p21 expression level at 2.5 to 10 uM by Western blot analysis. It is filed as cell-based. The conditions noted are these: dose 2.5-10 µM.
Target sequence in this assay (Q93009 whole entry, looked up, the tested form may be a part): as above
Experiment [11] deals with MGC-803. The experiment can be described thus: Induction of cell cycle arrest in human MGC-803 cells assessed as accumulation of cells at S phase incubated for 72 hrs by propidium iodide staining based flow cytometry. It is filed as functional. In a few lines: (§3)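 Cell cycle: MGC-803 cells were treated with various compound concentrations for 72 h, harvested, washed in PBS at 4 °C, and stained with a commercial PI cell-cycle kit following its instructions. DNA content was analysed by flow cytometry.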

Experiment [12] has as its target T1, Ubiquitin carboxyl-terminal hydrolase 7. Put plainly: Inhibition of USP7 in human MGC-803 cells assessed as decrease in MDM2 protein level by Western blot analysis. It is filed as cell-based. To be noted: time 0.5-7 hrs, TDE = time-dependent effect.
Target sequence in this assay (Q93009 whole entry, looked up, the tested form may be a part): as above
The test system of experiment [13] is MGC-803. Put plainly: Induction of cell cycle arrest in human MGC-803 cells assessed as accumulation of cells at G0/G1 phase incubated for 72 hrs by propidium iodide staining based flow cytometry. It is filed as functional. In a few lines: as §3
Experiment [14] deals with MGC-803. Put plainly: Inhibition of colony formation in human MGC-803 cells after 7 days by crystal violet staining based assay. It counts as functional, cell-based. The conditions noted are these: time 7.0 day. A digest of the protocol:
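Clonogenic assay: MGC-803 cells in log phase were seeded at 200 cells per well, allowed to attach for 12 h at 37 °C in 5% CO2, then exposed to the indicated concentrations or to DMSO for 7 days. Colonies were fixed with 4% paraformaldehyde and stained with 0.1% crystal violet for 15 min.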

The target in experiment [15] is T1, Ubiquitin carboxyl-terminal hydrolase 7. Put plainly: Inhibition of N-terminal His-FLAG-tagged human USP7 (2 to 1102 residues) expressed in baculovirus infected Sf9 cells using Ub-AMC as substrate preincubated with enzyme for 40 mins followed by substrate addition for 30 mins by fluorescence plate reader analysis. In a few lines: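 USP7 activity with a commercial Ub-AMC inhibitor screening kit. Compound working solutions were made in 1X buffer containing 6.5 mM DTT. USP7 was added and preincubated for 40 min at 25 °C. Ub-AMC, diluted 800-fold, was added for 30 min at 25 °C. Fluorescence was read at ex 360/em 460 nm, and IC50 came from regression.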
Target sequence in this assay (Q93009 whole entry, the tested form may be a part): as the sequence (Q93009 whole entry, looked up, the tested form may be a part) above

Molecules are shown by their SMILES. Calls of active or inactive are those of the source. The calls are words filed in the database; no cut-off is given here.

For orientation: inhibition means the relative decrease from the control value, in per cent. A word on the IC50: it is the concentration needed to halve the response being measured. A word on the Kd: it is the equilibrium constant for the complex coming apart.

For `COc1ccccc1CNc1ccc2c(=O)n(CC3(O)CCN(C(=O)CCc4ccccc4)CC3)cnc2c1`, the inhibition in [1] turned out to be 45.9%.

As to `O=C(CCc1ccccc1)N1CCC(O)(Cn2cnc3cc(NCCO)ccc3c2=O)CC1`, the IC50 in experiment [2] turned out to be 16.4 µM.

As to `O=C(COc1cccc2ccccc12)N1CCC(O)(Cn2cnc3cc(Cl)ccc3c2=O)CC1`, the result with BGC-823 [3] and in the experiment with MGC-803 [4] was Active. Also, in experiment [1], the inhibition was determined as 9.83%.

Consider `O=C(c1cccnc1)N1CCC(O)(Cn2cnc3cc(Cl)ccc3c2=O)CC1`, for which, in experiment [1], the inhibition is under 50%. In addition, in experiment [2], the half-inhibitory concentration (IC50) is over 50 µM.

`CN(C)CCNc1ccc2c(=O)n(CC3(O)CCN(C(=O)CCc4ccccc4)CC3)cnc2c1`: in experiment [5], the inhibition entry was “Dose-Dependent Effect”. For the same compound, the IC50 in [2] was determined as 5.98 µM.

With `O=C(CCc1ccccc1)N1CCC(O)(Cn2cnc3cc(Cl)ccc3c2=O)CC1`, the result in the experiment on BGC-823 [3] and with MGC-803 [4] was inactive. Besides, the inhibition at 50 µM with BGC-823 [6] is 8.45%; in the experiment with MGC-803 [7], 31.4%. Also, the IC50 in [2] was 23.1 µM.

Consider `O=C(c1ccc(O)cc1)N1CCC(O)(Cn2cnc3cc(Cl)ccc3c2=O)CC1`, for which the outcome with BGC-823 [3] and in the experiment with MGC-803 [4] was Active.

As for `O=C(c1cccc(Cl)c1Cl)N1CCC(O)(Cn2cnc3cc(Cl)ccc3c2=O)CC1`, the outcome with MGC-803 [4] was Active.

Turning to `O=C(CCc1ccccc1)N1CCC(O)(Cn2cnc3cc(NCCN4CCCC4)ccc3c2=O)CC1`, the inhibition entry (in experiment [8]; in experiment [10]; in the experiment on MGC-803 [14]) was “Active” throughout. In [9], the Kd came out at 77 µM. For the same compound, the outcome in the experiment with MGC-803 [11] and in the experiment with MGC-803 [13] was Active. The inhibition at 50 µM in the experiment on BGC-823 [6] amounted to 28.4%; in the experiment on MGC-803 [7] it was 31%. Further, in [12], the inhibition entry was “Tde”. Further, the IC50 was 4.86 µM in [2] and 5.05 µM in experiment [15].

On to `Nc1cc(Cl)ccc1C(=O)N1CCC(O)(Cn2cnc3cc(Cl)ccc3c2=O)CC1`, for which the result in the experiment with MGC-803 [4] was Active. In experiment [1], the inhibition is 46.5%.

With `O=C(COc1ccccc1)N1CCC(O)(Cn2cnc3cc(Cl)ccc3c2=O)CC1`, the inhibition in experiment [1] is 22.7%.

Turning to `O=C(CCc1ccccc1)N1CCC(O)(Cn2cnc3cc(NCCN4CCCCC4)ccc3c2=O)CC1`, the 50% inhibitory concentration (IC50) in experiment [2] amounted to 37 µM.

Take `O=C(CCc1ccccc1)N1CCC(O)(Cn2cnc3cc(Br)ccc3c2=O)CC1`: the IC50 in experiment [2] was found to be 27.4 µM.

Consider `O=C(c1ccc[nH]1)N1CCC(O)(Cn2cnc3cc(Cl)ccc3c2=O)CC1`, for which the inhibition in experiment [1] was under 50%. In experiment [2], the half-maximal inhibitory concentration (IC50) is over 50 µM.

For `O=C(CCc1ccccc1)N1CCC(O)(Cn2cnc3cc(NCc4ccc(Cl)cc4)ccc3c2=O)CC1`, the inhibition in experiment [1] was found to be 49.9%.

Take `O=C(c1cccc(Br)c1)N1CCC(O)(Cn2cnc3cc(Cl)ccc3c2=O)CC1`: the inhibition in experiment [1] came to 42.2%.

Consider `O=C(c1ccccc1)N1CCC(O)(Cn2cnc3cc(Cl)ccc3c2=O)CC1`, for which, in experiment [1], the inhibition is 18.6%.

With `O=C(Cc1cccc2ccccc12)N1CCC(O)(Cn2cnc3cc(Cl)ccc3c2=O)CC1`, the half-maximal inhibitory concentration (IC50) in experiment [2] is over 50 µM.

For the compound `O=C(CCc1ccccc1)N1CCC(O)(Cn2cnc3cc(NCCc4ccccc4)ccc3c2=O)CC1`, the result with BGC-823 [3] was Active. Further, the IC50 was found to be 32.1 µM with MGC-803 [4] and 15.3 µM in experiment [2]. Besides, in the experiment with BGC-823 [6], the inhibition at 50 µM came to 54%.

With `CC(CC(=O)N1CCC(O)(Cn2cnc3cc(NCCN4CCCC4)ccc3c2=O)CC1)c1ccccc1` (stereo not given), the inhibition result in experiment [5] is “Dose-Dependent Effect”.

As to `Nc1cc(Br)ccc1C(=O)N1CCC(O)(Cn2cnc3cc(Cl)ccc3c2=O)CC1`, the outcome in the experiment with BGC-823 [3] was Active. Also, the figures for the IC50 (in the experiment on MGC-803 [4]; in experiment [2]) were 30 µM and 46.3 µM, respectively. Moreover, in the experiment on BGC-823 [6], the inhibition at 50 µM was found to be 52%.

Regarding `O=C(c1ccc([N+](=O)[O-])cc1)N1CCC(O)(Cn2cnc3cc(Cl)ccc3c2=O)CC1`, the inhibition in [1] is 58.3%.

With `O=C(CCc1ccccc1)N1CCC(O)(Cn2cnc3cc(NCc4ccco4)ccc3c2=O)CC1`, the IC50 in experiment [2] worked out at 9.8 µM.

For `O=C(Cc1ccc(C(F)(F)F)cc1)N1CCC(O)(Cn2cnc3cc(Cl)ccc3c2=O)CC1`, the half-inhibitory concentration (IC50) in [2] is over 50 µM.

Consider `O=C(/C=C/c1ccccc1)N1CCC(O)(Cn2cnc3cc(Cl)ccc3c2=O)CC1`, for which, in experiment [1], the inhibition amounted to 32.6%.

For `O=C(c1ccccc1[N+](=O)[O-])N1CCC(O)(Cn2cnc3cc(Cl)ccc3c2=O)CC1`, the inhibition in experiment [1] amounted to 4.29%.

Take `CC(CC(=O)N1CCC(O)(Cn2cnc3cc(Cl)ccc3c2=O)CC1)c1ccccc1` (stereo not given): the half-inhibitory concentration (IC50) in [2] amounted to 6.79 µM.

For `CC(CC(=O)N1CCC(O)(Cn2cnc3cc(NCCN(C)C)ccc3c2=O)CC1)c1ccccc1` (stereo not given), the inhibition entry in experiment [5] was “Dose-Dependent Effect”. Also, the half-inhibitory concentration (IC50) in [2] is 1.54 µM; in experiment [15], 0.595 µM.

In the case of `Cc1ccc(S(=O)(=O)N2CCC(O)(Cn3cnc4cc(Cl)ccc4c3=O)CC2)cc1`, the inhibition in experiment [1] came out at 0.8%.

Regarding `O=C(CCc1ccccc1)N1CCC(O)(Cn2cnc3cc(NCc4ccccc4Cl)ccc3c2=O)CC1`, the concentration for half-maximal inhibition (IC50) came out at 43.1 µM in the experiment on BGC-823 [3] (BGC-823, 4 h) and 29.7 µM in the experiment with MGC-803 [4]. For the same compound, in experiment [1], the inhibition was found to be 49.1%. For the same compound, the results for the inhibition at 50 µM in the experiment with BGC-823 [6] and in the experiment on MGC-803 [7] were 58.2% and 86.7%, respectively.

For `O=C(c1ccccn1)N1CCC(O)(Cn2cnc3cc(Cl)ccc3c2=O)CC1`, the inhibition in experiment [1] is under 50%. In addition, the half-maximal inhibitory concentration (IC50) in [2] is over 50 µM.
